NR3A LBD binder = modulators (binders) of human NR3A ligand-binding domain; NR3A LBD differential scanning fluorimetry, Tm shift; 0% = protein alone, 100% = glycine-bound protein; Tm shift relative to glycine control, % at 25 µM; 2.5% of 340,000 active;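 active = melting temperature shift of at least 10% of the positive control shift, at one fixed dose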
JMJD2C inh = inhibitors of human GASC-1 (JMJD2C) demethylase | GST-JMJD2C(1-420) H3K9me3 demethylation, DELFIA europium | inhibition, % at 2.35 µM | AID 2099 | 0.069% of 330,000 active | Q9H3R0;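 active = more than half of a compound's replicate wells show inhibition beyond 50%, single wells judged on their own value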;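 note: signal counts dimethyl H3K9 product captured on neutravidin plate; 0% = median of DMSO wells and 100% = 0.3 times that DMSO median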
GC-A act = GC-A (human) enzyme activation; P16066; HEK293 GC-A cells, cGMP TR-FRET, EC30 ANP; 0% at EC30 ANP, 100% saturating ANP; activation, % at 10 µM; 0.14% of 370,000 active; AID 1671463; in the data active = activation above about 40%
Hep lipid drop = modulators of hepatic lipid droplet formation; inhibition, % at 6.5 µM; 0.4% of 240,000 active; AML12 mouse hepatocytes, oleate lipid droplets, BODIPY imaging;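 active = lipid droplet intensity inhibited by at least 50%, with more than 500 cells counted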
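Material – mouse AML12 hepatocyte cell line, fixed after treatment · Compound dosing – one dose, 6.5 µM compound · Times – compound with oleate, overnight · Measured by – Image-based BODIPY and DAPI two-channel analysis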
aDG glyco up = alpha-DG glycosylation activation | Pro5-aDG cells, alpha-DG glycosylation AlphaScreen (IIH6); 0% Pro5, 100% B10-LARGE cell signal | activation, % at 10 µM | 0.22% of 360,000 active;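 active = activation of at least 8% versus controls, or a plate z-score of at least 8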;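 note: Pro5 are CHO cells carrying HIG-tagged alpha-DG that lacks glycosylation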
NPR2 activator = GC-B (human) receptor activation | 0.11% of 370,000 active | activation, % at 10 µM | HEK293-GC-B cells, CNP EC30, cGMP TR-FRET; 0% at EC30 CNP, 100% saturating CNP | P20594;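 active = activation at 10 µM reaching about 35% in either raw or pattern-adjusted values, limit read from the data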
Starred values were filed as active, the others as inactive; . = no result shown. Only some compounds are listed: those with a hit (about 3% of all), similar ones and a draw of the others.

SMILES | NR3A LBD binder | JMJD2C inh | GC-A act | Hep lipid drop | aDG glyco up | NPR2 activator
Nc1n[nH]c(C2CC2)c1N=Nc1ccc(Cl)c(Cl)c1 | 33* | -9 | -4 | -15 | 0 | -11
CC(C)c1ccc(/C=N/Nc2cc(N3CCOCC3)nc(N3CCOCC3)n2)cc1 | -8 | 2 | -4 | 7 | 0 | -5
CCOC(=O)CC1C(=O)NCCN1C(=S)NC(=O)c1ccc(C)c(Br)c1 (stereo not drawn) | . | . | 0 | . | 0 | -1
CC1=NOC(=O)/C1=C/c1ccc(O)c(Cl)c1 | 20* | 7 | 12 | -1 | 0 | 5
O=C(CNC(=S)N(Cc1ccccc1F)C1CCCCC1)NC1CC1 | 11* | -8 | -6 | 9 | 0 | -6
COc1cccc(OC)c1OCCCOc1ccc(C)cc1Br | 10* | 10 | -10 | -5 | 0 | -15
C=CCn1c(C)cc(C(=O)COc2nncc3ccccc23)c1C | 16* | 10 | 4 | . | 0 | 9
CCN(CC)S(=O)(=O)c1ccc(N/N=C/c2cc(OC)ccc2O)nc1 | 24* | 9 | 7 | . | 1 | 6
Nc1nc2ccccc2cc1C(=O)NCCCCc1ccccc1 | . | . | . | . | 3 | .
Cc1nn(C)c(C)c1NS(=O)(=O)c1c(C)n[nH]c1C | 1 | -132 | -3 | . | 0 | 3
CCOC(=O)C1(COCc2ccccc2)CCCCC1=O (stereo not drawn) | . | . | -1 | . | 0 | 3
C=CCNCc1ccc(OC)cc1OC | . | . | -1 | . | . | 0
COc1ccccc1CNC(=O)c1ccccc1OCc1ccc(F)cc1 | 23* | -1 | -1 | -48 | 2 | -3
CCOc1ccc(NS(=O)(=O)c2ccc(NS(=O)(=O)c3ccc(SC)cc3)cc2)cc1 | 28* | 2 | -1 | -11 | 0 | -1
O=C(CSc1nnc2c(n1)[nH]c1ccc(S(=O)(=O)N3CCOCC3)cc12)Nc1ccc(F)c(F)c1 | 35* | -15 | -9 | 21 | 0 | -3
COC(=O)C1=CN(c2ccc(Oc3ccccc3)cc2)C(N)=C(C#N)C1c1ccccc1 (stereo not drawn) | . | . | 4 | . | 0 | 6
Cc1ccc(NC(=O)Nc2cnc3ccccc3c2)cc1 | 27* | 1 | -1 | 0 | 0 | -5
CC(C)C[C@H]1CNC(=S)N1C[C@H]1CCCN1C[C@H](CC(C)C)N1C[C@H](Cc2ccc(O)cc2)N(CC2CCCCCC2)C1=S | . | . | 2 | . | 0 | 3
CCOc1cc(N2CCOCC2)c(OCC)cc1NC(=O)COC(=O)c1ccccc1OC(F)F | 0 | . | 20 | . | 0 | 27
Cc1c(C#N)c(N)nc2c3c(sc12)NC(=O)CC3c1ccc(Cl)cc1 (stereo not drawn) | 14* | 1 | 8 | -14 | 0 | 22
COc1ccccc1-n1c(SCC(=O)NC2CC2)nc2ccccc2c1=O | 0 | 8 | -3 | . | 0 | -2
O=C1NCCN/C1=C\C(=O)c1ccc(F)cc1 | 1 | 1 | 18 | -4 | 0 | -1
O=C(CSc1nnc(NC(=O)c2c(F)cccc2Cl)s1)Nc1ccccc1F | 8 | 13 | 0 | 3 | 0 | 2
FC(F)Oc1ccc(/C=N/NC(=S)Nc2cc(C(F)(F)F)ccc2Cl)cc1 | 35* | 0 | 2 | 13 | 0 | -3
Cc1c(NC(=O)C2CCCN(S(=O)(=O)c3ccccc3[N+](=O)[O-])C2)c(=O)n(-c2ccccc2)n1C (stereo not drawn) | . | . | -1 | . | . | -5
SMILES | NR3A LBD binder | JMJD2C inh | GC-A act | Hep lipid drop | aDG glyco up | NPR2 activator
O=C(NC1CCCCN(Cc2ccc(OC(F)(F)F)cc2)C1=O)c1cccc(C(F)(F)F)c1 (stereo not drawn) | . | . | -2 | . | . | -1
Oc1ccc(Nc2nc(-c3ccc(O)cc3)cs2)cc1 | 12* | -9 | -4 | -21 | 0 | -1
CCOC(=O)c1nn(-c2ccccc2)cc1O | 10* | 73 | 2 | 16 | 0 | 2
CCCCOc1ccc(-c2cnc3ccccc3n2)cc1 | 22* | -9 | -3 | 7 | 0 | -9
COc1cccc(NC(=O)C2CCCN2C(=O)NC2CCC(C)CC2)c1 (stereo not drawn) | . | . | 0 | . | . | -2
C#CCNC(=O)C[C@H]1C[C@@]2(C(=O)OC)C(=C[C@H](C(C)(C)C)O[C@@H]2C)N(Cc2cccc3ccccc23)C1=O | . | . | -12 | . | . | -14

Source: PubChem BioAssay (several laboratories)
